Data set [1] has as its system PC-3 cells. Briefly: Cell uptake of 18F-labeled BBN peptides. The data set is classed as cell-based, human. As to conditions: for PC-3 cell uptake peak value (percent added radioactivity): 37 °C, 15 min, n = 3, mean ± SD; for Cell uptake at 37 °C versus 4 °C: PC-3 cells. The method, boiled down: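 PC-3 cells (F-12K, 10% FBS, 37 °C, 5% CO2) were seeded at 1 × 10^5 per well overnight, washed three times with PBS, and given ~0.5 μCi/well radiotracer in triplicate at 37 °C. At 15, 30, 60 and 120 min, cells were rinsed with PBS and lysed with 0.1 M NaOH. Lysate activity was gamma-counted and expressed as percent added radioactivity.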

Data set [2] relates to PC-3 cells. Briefly: Cell washout. The data set is classed as cell-based, human. The following applies: 37 °C, serum-free medium devoid of radioactivity. The method, boiled down: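 PC-3 cells were seeded at 1 × 10^5 per well overnight, PBS-rinsed, then loaded with ~0.5 μCi/well radiotracer in triplicate for 2 h at 37 °C. After a PBS wash they were re-incubated in serum-free medium. At 0, 15, 30, 60 and 120 min, cells were PBS-washed and lysed in 0.1 M NaOH. Retained activity was gamma-counted as percent added radioactivity.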

Data set [3] relates to PC-3 tumor-bearing nude mice. Briefly: Small animal microPET imaging, ROI-derived radioactivity accumulation. The data set is classed as in vivo. As to conditions: 3.7 MBq i.v.; PC-3 tumor-bearing mice; n = 3/group. A digest of the protocol:
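Male athymic nude mice carried PC-3 xenografts (5 × 10^6 cells s.c., front flank; 100–300 mm3 after 3–4 weeks). Under isoflurane, ~3.7 MBq (100 μCi) radiotracer was given via tail vein. Five-minute static scans were taken at 30 min, 1 h and 2 h (2D OSEM, no attenuation or scatter correction). ROIs on decay-corrected coronal images gave %ID/g, assuming 1 g/mL; n = 3/group.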

Consider “18F-FP- GGGRDN-FQWAVGHLM-NHEt [^18F-FP-MATBBN]”, for which, in the data set with PC-3 cells [1], the “PC-3 cell uptake peak value (percent added radioactivity)” value was found to be 0.3 ± 0.07% and the “Cell uptake at 37 °C versus 4 °C” value is on record as “no significant difference”. Further, in the data set on PC-3 cells [2], the “Washout rate from PC-3 cells” value is “Much faster washout rate”.
In the same order, the values of “18F-FP- GGGRDN-QWAVGHLM-NH2 [^18F-FP-MAGBBN]” are 1.2 ± 0.07%, 2 fold and “slower washout”.
For 18F-FP-Aca-QWAVGHLM-NH2 [^18F-FP-AGBBN], in data set [3], the “Activity accumulation in non-target organs on PET images (in words)” value was “very high liver, bile and intestinal uptake”; the “Tumor uptake on PET images (in words)” value is reported as “some tumor accumulation”.
Regarding 18F-FP-FQWAVGHL-NHEt [^18F-FP-ATBBN], in data set [3], the “Activity accumulation in non-target organs on PET images (in words)” value is “rapid and prominent activity accumulation in the liver and intestines”; the “Tumor uptake on PET images (in words)” value is recorded as “almost no tumor uptake”.

Values taken from paper PMC3086613 (Theranostics, 2011).
